Measurements taken from ChEMBL document CHEMBL3108706, “Design, synthesis, and biological activity of novel dicoumarol glucagon-like peptide 1 conjugates” (J Med Chem, 2013).
Activity calls are given as the source filed them. The calls are words filed in the database; no cut-off is given here.

Experiments:
Mus musculus [1] = assay: Antidiabetic activity in C57BL/6J-m+/+Leprdb (db/db) mouse assessed as reduction of blood glucose level at 25 nmol/kg, ip qd administered for 49 days followed by glucose challenge on day 52 measured after 120 mins post glucose challenge by IPGTT; type: functional, organism-based
Outline: (§1)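 Mice from the 49-day once-daily ip dosing study (db/db, n = 8/group) were tested by IPGTT on day 0 and day 52, 3 days after the last dose. They were fasted 18 h, challenged ip with 1 g/kg glucose, and tail-vein glucose was read with a meter at 0, 15, 30, 45, 60, 90 and 120 min.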

Rattus norvegicus [2] = assay: Antidiabetic activity in Sprague-Dawley rat assessed as reduction of plasma glucose level at 25 nmol/kg, ip administered 0.5 hrs prior to glucose challenge measured at 15 to 60 mins by OGTT; type: functional, organism-based
Rattus norvegicus [3] = assay: Anticoagulant activity in Sprague-Dawley rat assessed as prothombin time at 25 nmol/kg, iv administered for 6 days measured on day 7 by coagulometric analysis (reference value: 13.5 +/- 0.32 secs); type: functional
Rattus norvegicus [4] = assay: Anticoagulant activity in Sprague-Dawley rat assessed as activated […] time at 25 nmol/kg, iv administered for 6 days measured on day 7 by coagulometric analysis (reference value: 26.5 +/- 0.81 secs); type: functional
Mus musculus [5] = assay: Antidiabetic activity in C57BL/6J-m+/+Leprdb (db/db) mouse assessed as reduction of blood glucose AUC (0 to 48 hrs) at 25 nmol/kg, ip administered for 0.5 hrs; type: functional, organism-based
Outline: (§2)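 Non-fasted male db/db mice (7 weeks, free access to food and water) got a single ip injection (25 or 150 nmol/kg) or saline. Mean ± SD, n = 6.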

albumin = albumin (Homo sapiens, UniProt P02768); assay: Binding affinity to human serum albumin at 100 ug/mL after 3 hrs relative to control; type: ADME; conditions: read-out: PB (converted)
Outline: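 Peptide at 100 μg/mL in PBS (50 μL) was incubated with HSA-conjugated Sepharose resin for 3 h at 25 °C, then centrifuged (1000 rpm, 10 min). Unbound peptide in the supernatant was quantified by micro BCA assay. Nonspecific adsorption was corrected with NHS-inactivated, albumin-free resin.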

Rattus norvegicus [6] = assay: Anticoagulant activity in Sprague-Dawley rat assessed as activated […] time at 150 nmol/kg, iv administered for 6 days measured on day 7 by coagulometric analysis (reference value: 26.5 +/- 0.81 secs); type: functional
Mus musculus [7] = assay: Hypoglycemic activity in C57BL/6J-m+/+Leprdb (db/db) mouse assessed as time required to reduce plasma glucose level below 8.35 mM at 25 nmol/kg, ip administered for 0.5 hrs; type: functional; outline: as §2
Mus musculus [8] = assay: Antidiabetic activity in C57BL/6J-m+/+Leprdb (db/db) mouse assessed as reduction of HbA1c level at 25 to 50 nmol/kg, ip qd measured over 7 weeks of drug treatment; type: functional, organism-based
Outline: (§3)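 Male and female db/db mice (6 weeks, n = 8/group) were matched on HbA1c and given ip injections once daily for 49 days (25 or 50 nmol/kg; comparator 25 nmol/kg; saline controls). Wild-type C57BL/6 littermates served for normalization. HbA1c was measured weekly and body weight daily.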

Rattus norvegicus [9] = assay: Anticoagulant activity in Sprague-Dawley rat assessed as prothombin time at 150 nmol/kg, iv administered for 6 days measured on day 7 by coagulometric analysis (reference value: 13.5 +/- 0.32 secs); type: functional
Mus musculus [10] = assay: Hypoglycemic activity in C57BL/6J-m+/+Leprdb (db/db) mouse assessed as reduction of plasma glucose level at 25 nmol/kg, ip administered 0.5 hrs prior to glucose challenge measured at 21.5 to 24 hrs by IPGTT; type: functional, organism-based
Mus musculus [11] = assay: Antidiabetic activity in C57BL/6J-m+/+Leprdb (db/db) mouse assessed as reduction of blood glucose level at 25 nmol/kg, ip qd administered for 49 days followed by glucose challenge on day 52 measured up to 90 mins post glucose challenge by IPGTT; type: functional, organism-based; outline: as §1
[12] = Cmax in Sprague-Dawley rat at 15 nmol/kg, sc by LC-MS/MS analysis; type: ADME, organism-based; set-up: dose 15 nmol/kg, route subcutaneous; conditions: in vivo
[13] = Tmax in Sprague-Dawley rat at 15 nmol/kg, sc by LC-MS/MS analysis; type: ADME, organism-based; conditions: in vivo
[14] = target: Glucagon-like peptide 1 receptor (Homo sapiens, UniProt P43220); assay: Activation of human GLP-1 receptor overexpressed in HEK293 cells assessed as cAMP accumulation after 20 mins by HTRF assay; type: functional, cell-based
Mus musculus [15] = assay: Antidiabetic activity in C57BL/6J-m+/+Leprdb (db/db) mouse assessed as reduction of blood glucose level at 50 nmol/kg, ip qd administered for 49 days followed by glucose challenge on day 52 measured after 120 mins post glucose challenge by IPGTT; type: functional, organism-based; outline: as §1
Mus musculus [16] = assay: Antidiabetic activity in ip dosed C57BL/6J-m+/+Leprdb (db/db) mouse assessed as suppression of body weight gain administered as qd measured over 7 weeks of drug treatment; type: functional, organism-based; outline: as §3
[17] = Half life in Sprague-Dawley rat plasma at 1000 ng/mL by LC-MS/MS analysis; type: ADME, cell-free
[18] = Mean residence time in Sprague-Dawley rat at 15 nmol/kg, sc by LC-MS/MS analysis; type: ADME, organism-based; conditions: in vivo
Mus musculus [19] = assay: Antidiabetic activity in C57BL/6J-m+/+Leprdb (db/db) mouse assessed as reduction of blood glucose level at 50 nmol/kg, ip qd administered for 49 days followed by glucose challenge on day 52 measured up to 90 mins post glucose challenge by IPGTT; type: functional, organism-based; outline: as §1
Mus musculus [20] = assay: Hypoglycemic activity in C57BL/6J-m+/+Leprdb (db/db) mouse assessed as reduction of plasma glucose level at 25 nmol/kg, ip administered 0.5 hrs prior to glucose challenge measured after 18 to 21 hrs by IPGTT (reference value: >30 mM); type: functional
Rattus norvegicus [21] = assay: AUC (0 to infinity) in Sprague-Dawley rat at 15 nmol/kg, sc by LC-MS/MS analysis; type: ADME, organism-based, Plasma; set-up: dose 15 nmol/kg, route subcutaneous, time infinity; conditions: in vivo
Rattus norvegicus [22] = assay: Antidiabetic activity in Sprague-Dawley rat assessed as increase of plasma insulin level at 25 nmol/kg, ip administered 0.5 hrs prior to glucose challenge measured at 15 mins by ELISA; type: functional
Mus musculus [23] = assay: Hypoglycemic activity in C57BL/6J-m+/+Leprdb (db/db) mouse assessed as time required to reduce plasma glucose level below 8.35 mM at 150 nmol/kg, ip administered for 0.5 hrs; type: functional
Outline: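 Non-fasted male db/db mice (7 weeks, free access to food and water) got a single ip injection (25 or 150 nmol/kg) or saline. Glucose AUC0−48h and the time for glucose to return below 8.35 mM were derived. Mean ± SD, n = 6.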

Mus musculus [24] = assay: Hypoglycemic activity in C57BL/6J-m+/+Leprdb (db/db) mouse assessed as reduction of plasma glucose level at 25 nmol/kg, ip administered 0.5 hrs prior to glucose challenge measured up to 17 hrs by IPGTT (reference value: >30 mM); type: functional
Rattus norvegicus [25] = assay: Anticoagulant activity in Sprague-Dawley rat assessed as thombin time at 25 nmol/kg, iv administered for 6 days measured on day 7 by coagulometric analysis (reference value: 19.38 +/- 0.72 secs); type: functional
Rattus norvegicus [26] = assay: Anticoagulant activity in Sprague-Dawley rat assessed as thombin time at 150 nmol/kg, iv administered for 6 days measured on day 7 by coagulometric analysis (reference value: 19.38 +/- 0.72 secs); type: functional
Rattus norvegicus [27] = assay: Antidiabetic activity in Sprague-Dawley rat assessed as increase of plasma insulin level at 25 nmol/kg, ip administered 0.5 hrs prior to glucose challenge measured at 45 mins by ELISA; type: functional
[28] = Elimination half life in Sprague-Dawley rat at 15 nmol/kg, sc by LC-MS/MS analysis; type: ADME, organism-based; conditions: in vivo, read-out: beta t1/2 (converted)
Mus musculus [29] = assay: Hypoglycemic activity in C57BL/6J-m+/+Leprdb (db/db) mouse assessed as reduction of plasma glucose level at 25 nmol/kg, ip administered 0.5 hrs prior to glucose challenge measured at 21.5 hrs by IPGTT (reference value: >30 mM); type: functional
Rattus norvegicus [30] = assay: Antidiabetic activity in Sprague-Dawley rat assessed as reduction of plasma glucose level at 25 nmol/kg, ip administered 0.5 hrs prior to glucose challenge by OGTT (reference value: 13.32 +/- 1.84 mM); type: functional
Rattus norvegicus [31] = assay: Antidiabetic activity in Sprague-Dawley rat assessed as increase of plasma insulin level at 25 nmol/kg, ip administered 0.5 hrs prior to glucose challenge measured for 120 mins by ELISA; type: functional, organism-based
Outline: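 SD rats (200−250 g, n = 6/group) were fasted 12 h and given compound ip (25 nmol/kg) or saline 0.5 h before oral glucose (10 g/kg). Tail-vein blood glucose was read with a meter at −30, 0, 15, 30, 45, 60, 90, 120 and 180 min. Insulin was measured by rat insulin ELISA. Mean ± SD.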

Rattus norvegicus [32] = assay: Anticoagulant activity in Sprague-Dawley rat assessed as prothombin time at 1 umol/kg, iv administered for 6 days measured on day 7 by coagulometric analysis (reference value: 13.5 +/- 0.32 secs); type: functional
Rattus norvegicus [33] = assay: Anticoagulant activity in Sprague-Dawley rat assessed as thombin time at 1 umol/kg, iv administered for 6 days measured on day 7 by coagulometric analysis (reference value: 19.38 +/- 0.72 secs); type: functional
Rattus norvegicus [34] = assay: Anticoagulant activity in Sprague-Dawley rat assessed as activated […] time at 1 umol/kg, iv administered for 6 days measured on day 7 by coagulometric analysis (reference value: 26.5 +/- 0.81 secs); type: functional

Sequence of Glucagon-like peptide 1 receptor (P43220 whole entry): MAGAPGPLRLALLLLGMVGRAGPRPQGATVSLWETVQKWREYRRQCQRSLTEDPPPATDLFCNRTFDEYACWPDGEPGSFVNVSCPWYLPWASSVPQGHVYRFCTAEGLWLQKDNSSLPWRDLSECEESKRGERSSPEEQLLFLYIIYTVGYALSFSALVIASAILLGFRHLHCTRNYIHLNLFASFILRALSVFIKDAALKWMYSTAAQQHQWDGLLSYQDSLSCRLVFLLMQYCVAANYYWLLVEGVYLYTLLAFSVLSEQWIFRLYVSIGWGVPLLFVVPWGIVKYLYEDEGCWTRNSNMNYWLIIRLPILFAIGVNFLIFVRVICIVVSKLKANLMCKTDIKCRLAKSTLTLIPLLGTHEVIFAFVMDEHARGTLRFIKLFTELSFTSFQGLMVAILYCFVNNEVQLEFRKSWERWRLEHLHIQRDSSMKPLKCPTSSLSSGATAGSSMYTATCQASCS
Sequence of albumin (P02768 whole entry): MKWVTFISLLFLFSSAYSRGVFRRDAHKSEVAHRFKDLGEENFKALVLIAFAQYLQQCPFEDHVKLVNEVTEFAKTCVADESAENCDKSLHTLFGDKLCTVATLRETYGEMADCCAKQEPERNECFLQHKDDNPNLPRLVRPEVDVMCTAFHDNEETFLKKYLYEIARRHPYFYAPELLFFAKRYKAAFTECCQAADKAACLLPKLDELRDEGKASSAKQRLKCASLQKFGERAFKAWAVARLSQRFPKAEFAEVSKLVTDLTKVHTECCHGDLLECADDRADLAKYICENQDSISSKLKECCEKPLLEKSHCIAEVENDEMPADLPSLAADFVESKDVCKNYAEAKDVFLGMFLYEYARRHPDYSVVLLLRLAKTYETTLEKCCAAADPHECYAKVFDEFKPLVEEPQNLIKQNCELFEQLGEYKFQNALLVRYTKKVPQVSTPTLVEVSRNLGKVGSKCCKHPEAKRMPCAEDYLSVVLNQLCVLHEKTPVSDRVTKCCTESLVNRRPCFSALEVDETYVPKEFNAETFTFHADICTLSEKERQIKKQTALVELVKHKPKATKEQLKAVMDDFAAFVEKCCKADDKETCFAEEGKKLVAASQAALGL

## CC[C@H](C)[C@H](NC(=O)[C@H](Cc1ccccc1)NC(=O)[C@H](CCC(=O)O)NC(=O)[C@H](CCCCN)NC(=O)[C@H](C)NC(=O)[C@H](C)NC(=O)[C@H](CCC(N)=O)NC(=O)CNC(=O)[C@H](CCC(=O)O)NC(=O)[C@H](CC(C)C)NC(=O)[C@H](Cc1ccc(O)cc1)NC(=O)[C@H](CO)NC(=O)[C@H](CSC1CC(=O)N(CCCCCCCCCCCC(=O)Nc2ccc(C(c3c(O)c4ccccc4oc3=O)c3c(O)c4ccccc4oc3=O)cc2)C1=O)NC(=O)[C@@H](NC(=O)[C@H](CC(=O)O)NC(=O)[C@H](CO)NC(=O)[C@@H](NC(=O)[C@H](Cc1ccccc1)NC(=O)[C@@H](NC(=O)CNC(=O)[C@H](CCC(=O)O)NC(=O)CNC(=O)[C@@H](N)Cc1cnc[nH]1)[C@@H](C)O)[C@@H](C)O)C(C)C)C(=O)N[C@@H](C)C(=O)N[C@@H](Cc1c[nH]c2ccccc12)C(=O)N[C@@H](CC(C)C)C(=O)N[C@H](C(=O)N[C@@H](CCCCN)C(=O)NCC(=O)N[C@@H](CCCNC(=N)N)C(N)=O)C(C)C (stereo not given in full)
Mus musculus [1]
  Activity: inactive
Rattus norvegicus [2]
  Activity: Active
Rattus norvegicus [3]
  PT: 13.39 s
Rattus norvegicus [4]
  APTT: 26.39 s
Mus musculus [5]
  Activity: Active
albumin
  fraction unbound at 3 h, 100 ug/mL: 0.036
Rattus norvegicus [6]
  APTT: 26.38 s
Mus musculus [7]
  Time: 24.7 h
Mus musculus [8]
  Activity: Active
Rattus norvegicus [9]
  PT: 13.55 s
Mus musculus [10]
  Activity: Active
Mus musculus [11]
  Activity: Active
[12]
  Cmax: 880 ng/mL
[13]
  Tmax: 1.82 h
[14]
  EC50: 36.8 pM
Mus musculus [15]
  Activity: inactive
Mus musculus [16]
  Activity: Dose-dependent effect
[17]
  half-life at 1000 ng/mL: 67.9 h
[18]
  MRT: 33.8 h
Mus musculus [19]
  Activity: Active
Mus musculus [20]
  Activity: <16 mM
Rattus norvegicus [21]
  AUC: 40600 ng·h/mL
Rattus norvegicus [22]
  Activity: 1274.72 pM
Mus musculus [23]
  Time: 35.8 h
Mus musculus [24]
  Activity: <12 mM
Rattus norvegicus [25]
  TT: 19.63 s
Rattus norvegicus [26]
  TT: 19.49 s
Rattus norvegicus [27]
  Activity: 582.08 pM
[28]
  half-life: 22.1 h
Mus musculus [29]
  Activity: 13.8 mM
Rattus norvegicus [30]
  Activity: 6.9 mM
Rattus norvegicus [31]
  Activity: Active

## O=c1oc2ccccc2c(O)c1Cc1c(O)c2ccccc2oc1=O [DICUMAROL]
Rattus norvegicus [32]
  PT: 25.22 s
Rattus norvegicus [33]
  TT: 36.85 s
Rattus norvegicus [34]
  APTT: 56.36 s
